# EBV LMP1 NFkB: Epstein-Barr LMP1 NF-kappaB reporter inhibition; LMP1-induced NF-kappaB luciferase reporter cells, luminescence; inhibition, % at 12.5 µM; 350,000 compounds, 0.69% hits; AID 504558; in the data active means inhibition above about 41%; inconclusive means no clear call, values can overlap the other calls;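 further: 0% = neutral control wells and 100% = reference inhibitor control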
# FN deposition inh: fibronectin deposition inhibition. AID 743247. inhibition, % at 12.6 µM. 350,000 compounds, 0.086% hits. AH1F fibroblasts, Alexa488-fibronectin deposition fluorescence, overnight;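 active means mean inhibition across replicates of 30% or more, regardless of how many single replicates reach that level; inconclusive means mean under 30% yet at least half of replicates reach 30%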;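 further: positive control wells lacked labelled fibronectin entirely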
#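 Material: AH1F fibroblasts assembling fluorescent fibronectin matrix; amount: 10000 AH1F cells/well; medium: DMEM, 2% serum; reagent: Alexa488-fibronectin, 24 nM final in well; dosing: single compound dose, delivered by pin transfer; incubation: 1 h adhesion, overnight exposure; detection: fluorescence after three HBSS washes, excitation 485 nm, emission 525 nm; measure: fibronectin deposition inhibition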
# aSyn UTR inh: 5' untranslated region of α-synuclein, MLPCN primary screen; inhibition, % (tested at 7.5 µM); 300,000 compounds, 0.82% hits; alpha-synuclein 5'UTR reporter, inhibitor activity; in the data active means inhibition above about 60%; inconclusive means no clear call, values can overlap the other calls;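 further: H4 neuroglioblastoma cells stably carrying SNCA 5'UTR luciferase fusion; 0% = DMSO wells and 100% = positive control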
# PAX8 reporter: lowers PAX8-driven luciferase in RMG-I cells; RMG-I TPO-luciferase reporter, SteadyGlo, 24 h; inhibition, % at 12.6 µM; 360,000 compounds, 1.2% hits;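 active means mean replicate inhibition at least 60% with every replicate also reaching 60%; inconclusive means only one of the two criteria is met; inactive means mean below 60% and not all replicates reaching 60%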;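 further: luciferase light reporting Pax8 driven TPO promoter activity; plate controls were median of neutral control wells for no effect and mitoxantrone controls for full effect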
# EWS-Fli inh: EWS/Fli transcriptional activity inhibition | A673 NR0B1-luciferase reporter, viability-normalised | inhibition, % at 12.6 µM | 350,000 compounds, 0.67% hits;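 active means mean inhibition of at least 50% after viability correction, with every replicate also passing that limit; inconclusive means mean reaches 50% but only one of two replicates passes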;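 further: firefly luciferase signal divided by Alamar Blue viability fluorescence both relative to DMSO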
# Shn3 3UTR inh: reduces Shn3 3'UTR luciferase signal in osteoblasts; Clone20 osteoblast Shn3 3'UTR firefly luciferase, 24 h; inhibition, % at 12.5 µM; 360,000 compounds, 0.52% hits;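 active means mean inhibition of at least 75% with every replicate also reaching 75%; inconclusive means mean inhibition at least 75% but some replicate below; inactive means mean inhibition below 75%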;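 further: 0% = median of neutral control wells and 100% = pilot-screen positive control compound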
# * = called active by the depositor; ? = inconclusive; . = not tested or not shown. Only some compounds are listed: those with a hit (about 2.1% of all), similar ones and a draw of the others.
SMILES,EBV LMP1 NFkB,FN deposition inh,aSyn UTR inh,PAX8 reporter,EWS-Fli inh,Shn3 3UTR inh
C/C=C/c1ccc2c(c1)O[C@@H](CN(C)C(=O)c1cnccn1)[C@H](C)CN([C@@H](C)CO)S2(=O)=O,.,-2,.,-12,2,.
Cc1ccccc1NC(=O)c1cnc2ccccn2c1=O,29,.,62*,.,.,25
COc1cccc(S(=O)(=O)N(C)C[C@H]2OCc3ccccc3-c3c(n(C)c4ccccc34)C(=O)N([C@H](C)CO)C[C@H]2C)c1,.,-11,.,86*,23,.
CN(C)C(=O)c1ccc(-c2ccc3c(c2)[C@@H]2[C@@H](CCN2C(=O)c2ccccn2)[C@@H](CO)N3C)cc1,.,-3,.,3,-2,.
Cc1[nH]n(-c2nc(-c3ccc(Cl)cc3)cs2)c(=O)c1N=Nc1ccc(O)cc1,-42,-6,-118,-4,41,90*
O=[N+]([O-])c1ccc(Sc2cccc[n+]2[O-])c2nonc12,4,51*,85*,102*,56*,98*
Cc1ccc(NC(=O)/C=C/c2ccc(S(=O)(=O)N3CCOCC3)cc2)cc1S(=O)(=O)N(C)C,11,11,.,66*,26,47
O=C(N[C@@H]1CC[C@@H](CCn2cc(-c3ccccn3)nn2)O[C@@H]1CO)c1cccnc1,.,.,.,-23,4,.
COc1cccc(-n2nc(C#N)c(Cl)cc2=O)c1,12,12,17,98*,58*,96*
COc1ccc(OC)c(Nc2cc3ccccc3c(=O)[nH]2)c1,1,-11,32,9,62*,0
Cc1noc(C)c1S(=O)(=O)Nc1ccc2c(c1)CC(=O)N([C@@H](C)CO)C[C@@H](C)[C@@H](CN(C)Cc1ccc(C(=O)O)cc1)O2,.,.,.,0,-3,.
COc1cccc(S(=O)(=O)Nc2ccc3c(c2)OC[C@@H](C)N(Cc2ccccc2F)C[C@@H](C)[C@@H](OC)CN(C)C3=O)c1,.,-1,.,25,0,.
C[C@H](CO)N1C[C@H](C)[C@H](CN(C)C(=O)c2ccncc2)Oc2ncc(C#CC3CCCCC3)cc2C1=O,.,10,.,-12,-11,.
CCC(=O)N1C[C@@H](C)[C@H](OC)CN(C)C(=O)c2cc(NS(=O)(=O)CC)ccc2OC[C@@H]1C,.,-8,.,2,-7,.
OCc1ccc(-c2nn(Cc3ccccc3)c3ccccc23)o1,93*,9,19,9,18,9
COc1ccccc1C#Cc1ccc([C@H]2[C@@H](C#N)N(C(=O)C3CC3)[C@H]2CO)cc1,.,4,.,66*,-26,.
O=C(Cc1nnc(NC(=O)c2ccccc2)s1)N/N=C/c1ccco1,-8,10,9,132*,-35,-2
O=C(Nc1ccc(F)cc1)N[C@H]1CC[C@H](CCNC(=O)c2cc(Cl)cc(Cl)c2)O[C@H]1CO,.,.,.,87*,2,.
COc1ccc(/C=C/c2ccc3cccc(O)c3n2)c(OC)c1OC,-4,35*,-92,-10,-27,19
CCN(C[C@H]1N[C@@](CC)(C(=O)OC)[C@H]2C(=O)N(Cc3ccccc3)C(=O)[C@@H]12)C(=O)c1ccc(C(C)(C)C)cc1,-1,6,.,82*,14,18
Cc1ccc(S(=O)(=O)N(C)C[C@H]2OCCCC[C@@H](C)Oc3ccc(NC(=O)Nc4cccc5ccccc45)cc3C(=O)N([C@H](C)CO)C[C@@H]2C)cc1,.,0,.,-12,-9,.
O=C(C[C@@H]1CC[C@@H]2[C@H](COC[C@@H](O)CN2CCC(F)(F)F)O1)NCC1CCCCC1,.,-7,.,4,4,.
COc1ccc(CC(N)c2csc(NC(=O)c3cc(C(C)(C)C)nn3Cc3ccccc3)n2)cc1 (stereo unspecified),.,-11,.,4,35,94*
Cc1ccc(S(=O)(=O)CC2CSc3nc(N)cc(=O)n32)cc1 (stereo unspecified),-2,-15,-27,.,.,-6
O=C(C[C@@H]1CC[C@@H]2[C@H](COC[C@@H](O)CN2C(=O)Nc2ccccc2)O1)NCc1ccccc1F,.,5,.,-7,-7,.
SMILES,EBV LMP1 NFkB,FN deposition inh,aSyn UTR inh,PAX8 reporter,EWS-Fli inh,Shn3 3UTR inh
Cc1ccc(NC(=O)/C=N/OCC(=O)NCc2ccccc2Cl)cc1,48*,-2,-8,7,4,3
NS(=O)(=O)c1ccc(CCN2C(=O)/C(=C\c3ccc(Cl)cc3)SC2=S)cc1,24,3,-33,112*,.,18
CN(C)S(=O)(=O)c1ccc(C(=O)Nc2nnc(-c3ccc4c(c3)CCCC4)o2)cc1,36,27,69*,-5,27,47
COc1cccc(/C=C2\SC(=S)N(CCC(=O)NC3C=CS(=O)(=O)C3)C2=O)c1 (stereo unspecified),-11,-13,-29,28,-19,-17
C[C@@H]1CN([C@@H](C)CO)C(=O)c2cc(C#Cc3ccccc3F)cnc2O[C@H]1CN(C)C(=O)C1CCC1,.,.,.,3,-1,.
COc1cc(/C=N/NC(=O)CSc2cc(C)c(Br)cc2C)ccc1O,-1,7,2,.,.,34
CCOc1cc([N+](=O)[O-])cc2c1C(=O)Nc1ccccc1O2,69*,-4,7,-2,.,20
Cc1cc(OCC(=O)Nc2cnn(CCCC(=O)O)c2)ccc1Cl,59*,-1,11,6,.,-11
COc1cccc(S(=O)(=O)N[C@@H]2CC[C@@H](CC(=O)NCc3ccccc3)O[C@@H]2CO)c1,.,.,.,4,-1,.
Cc1cccc(S(=O)(=O)N2CC[C@@H]3[C@H](CO)N(C)c4ccc(-c5ccc(C#N)cc5)cc4[C@@H]32)c1,.,10,.,89*,5,.
C[C@@H]1CN([C@H](C)CO)C(=O)c2cccc(NS(=O)(=O)c3cccs3)c2O[C@@H]1CN(C)S(=O)(=O)c1cccs1,.,.,.,-6,-6,.
COCC(=O)N1CCC(Oc2ccc(C(=O)N3C[C@H]4CC[C@H]3C4)cc2)CC1,65*,-1,7,6,-6,-4
COc1ccc(S(=O)(=O)Nc2ccc3c(c2)C(=O)N([C@H](C)CO)C[C@@H](C)[C@H](CN(C)S(=O)(=O)c2ccc(F)cc2)OCCCC[C@H](C)O3)cc1,.,.,.,79*,13,.
CCC(=O)NNC(=O)CSc1nnc(-c2ccccc2)c(-c2ccccc2)n1,85*,-4,-8,8,10,2
CCOc1ccc(-c2nnc3n2N=C(c2ccc(OC)cc2)CS3)cc1,17,11,20,24,.,4
CN(C)c1ccc(CNc2nc3ccccc3n2C)cc1,-23,2,.,-94,-87,-162
O=C(C[C@H]1CC[C@H]2[C@@H](COC[C@H](O)CN2C(=O)c2cnccn2)O1)NCc1ccccc1,.,-12,.,-29,-8,.

# Source: PubChem (Broad Institute)
